Assay results reported in ChEMBL document CHEMBL3102691, “4-Quinolone alkaloids from Melochia odorata” (J Nat Prod, 2014).

Legend:
[1] = Therapeutic index, ratio of LC50 for human CEM-TART cells to EC50 for HIV-1 infected in human CEM-TART cells; type: cell-based; conditions: read-out: TI
[2] = Cytotoxicity against human CEM-TART cells assessed as cell viability after 72 hrs by MTT assay; type: cell-based; conditions: read-out: LC50
In short: (§1)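 20,000 CEM-TART cells with compound (DMSO, 0.5% final) in RPMI/20% FBS with antibiotic; 72 h at 37 °C, 5% CO2; MTT (5 mg/mL in PBS) added, formazan dissolved in DMSO/0.1% SDS and read on plate reader; triplicate or quadruplicate. Highest concentration tested 100 μM.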

[3] = tested on: Human immunodeficiency virus 1; assay: Antiviral activity against HIV-1 infected in human CEM-TART cells assessed as protection against virus-induced cytopathicity after 96 hrs by MTT assay; type: functional, organism-based
In short: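 1A2 subclone of CEM-TART (more lysis-sensitive) in RPMI 1640/20% FBS; compound in DMSO (1% vol) added 2 h after HIV infection; 96 h at 37 °C, 5% CO2; viability by MTT (3–4 h), formazan dissolved in DMSO/0.1% SDS, A570. Triplicates per plate; EC50 = concentration giving 50% of protection by 5 μM AZT, data from ≥3 experiments combined.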

[4] = tested on: Human immunodeficiency virus 1; assay: Antiviral activity against HIV1 infected in human CEM-TART cells assessed as inhibition of viral p24 antigen production at 1.7 uM after 48 hrs by FACS analysis; type: functional; conditions: Human immunodeficiency virus 1, CEM-TART
In short: (§2)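 HIV-infected CEM-TART cells, 48 h. Cells washed in PBS and blocked with murine myeloma IgG (1:100, 30 min, 4 °C). Then fixed in PBS/1% paraformaldehyde/0.05% Triton X100 and stained with AG3.0 mouse anti-P24 (1:50). FITC goat anti-mouse secondary, 30 min at 4 °C each step. Intracellular P24 read by flow cytometry. AZT 5 or 0.5 μg/mL controls.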

[5] = Cytotoxicity against human CEM-TART cells assessed as cell viability at 100 uM after 72 hrs by MTT assay; type: cell-based; in short: as §1
[6] = tested on: Human immunodeficiency virus 1; assay: Antiviral activity against HIV1 infected in human CEM-TART cells assessed as inhibition of viral p24 antigen production at 0.95 uM after 48 hrs by FACS analysis; type: functional; conditions: Human immunodeficiency virus 1, CEM-TART; in short: as §2
[7] = Human immunodeficiency virus 1, CEM-TART, 96 h, read-out: EC50

COc1ccccc1[C@@]1(O)c2ccc3[nH]c(C)c(OC)c(=O)c3c2[C@@H]2CC[C@H]1O2
selectivity ratio [1]: 2
CC50 at 72 h [2]: 102 µM
EC50 [3, 7]: 56200 nM
inhibition at 1.7 µM [4]: > 50%

Cc1[nH]c2ccc3c(c2c(=O)c1O[C@@H]1O[C@H](CO)[C@@H](O)[C@H](O)[C@H]1O)[C@@H]1CC[C@H](O)[C@@]3(c2ccccc2)O1
Activity [5]: Non-toxic
EC50 ([3]; cem-tart): Not Active

Cc1cn([C@H]2C[C@H](N=[N+]=[N-])[C@@H](CO)O2)c(=O)[nH]c1=O [ZIDOVUDINE]
CC50 at 72 h [2]: 89.5 µM
EC50 [3, 7]: 1300 nM

COc1c(C)[nH]c2ccc3c(c2c1=O)[C@@H]1CCC[C@@]3(c2ccccc2)O1
inhibition at 0.95 µM [6]: > 50%
selectivity ratio [1]: 13
CC50 at 72 h [2]: 11 µM
EC50 [3, 7]: 840 nM
